# Source: ChEMBL document CHEMBL3352204, “Cytotoxic and Antibacterial Quinone Sesquiterpenes from a Myrothecium Fungus” (J Nat Prod, 2014)
# The source made the active and inactive calls. No cut-off for these calls is given here.
# Columns and labels:
# [1] = test system: A549; assay: Cytotoxicity against human A549 cells assessed as inhibition of cell growth after 72 hrs by MTT assay; format: functional, cell-based; conditions: A549, 72 h
# Procedure, shortened: (§1)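 Cells grown in RPMI-1640 with 10% FBS at 37 °C under 5% CO2, seeded at 5 × 10^4 cells/mL and allowed about 24 h to attach. Medium was replaced and compound in DMSO added at final 0.016–50 μg/mL (5-fold steps), in quadruplicate, for 72 h. MTT was then given for 4 h, formazan dissolved in DMSO and OD read at 570 nm. IC50 obtained by nonlinear logistic regression.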
# [2] = test system: Bacillus cereus; assay: Antibacterial activity against Bacillus cereus CMCC 63302 after 7 hrs by Alamar Blue assay; format: functional; conditions: CMCC 63302, 7 h
# Procedure, shortened: (§2)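 Strains kept in 20% glycerol at −80 °C, grown in MHB 12 h at 37 °C with shaking at 150 rpm, then adjusted to 1 × 10^5 CFU/mL in MHB. Suspension held Alamar Blue (8% v/v) and 2-fold diluted compound in DMSO (4% v/v), final 1.562–100 μg/mL, in triplicate. Incubated 7 h at 37 °C in the dark. MIC is the lowest concentration whose well stays blue.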
# [3] = test system: HepG2; assay: Cytotoxicity against human HepG2 cells assessed as inhibition of cell growth after 72 hrs by MTT assay; format: functional, cell-based; conditions: HepG2, 72 h; procedure, shortened: as §1
# [4] = test system: Shigella dysenteriae; assay: Antibacterial activity against Shigella dysenteriae CMCC 51252 after 7 hrs by Alamar Blue assay; format: functional, organism-based
# [5] = test system: Salmonella typhimurium; assay: Antibacterial activity against Salmonella typhimurium CMCC 50115 after 7 hrs by Alamar Blue assay; format: functional, organism-based; conditions: Salmonella enterica subsp. enterica serovar Typhimurium; procedure, shortened: as §2
# [6] = test system: Escherichia coli; assay: Antibacterial activity against Escherichia coli ATCC 8739 after 7 hrs by Alamar Blue assay; format: functional, organism-based; procedure, shortened: as §2
# [7] = test system: Staphylococcus aureus; assay: Antibacterial activity against Staphylococcus aureus ATCC 6538 after 7 hrs by Alamar Blue assay; format: functional; conditions: ATCC 6538, 7 h; procedure, shortened: as §2
# [8] = test system: HeLa; assay: Cytotoxicity against human HeLa cells assessed as inhibition of cell growth after 72 hrs by MTT assay; format: functional, cell-based; procedure, shortened: as §1
SMILES,IC50 [1],MIC [2],IC50 [3],MIC [4],MIC [5],MIC [6],MIC [7],IC50 [8]
C=C1CC[C@H]2[C@](C)(CO)CCC[C@]2(C)[C@H]1CC1=C(O)C(=O)[C@](O)(CO)[C@H](O)[C@H]1O,> 50 µM,> 100 µg/mL,> 50 µM,inactive,inactive,inactive,> 100 µg/mL,> 50 µM
COc1cccc2c1C(=O)c1c(O)c3c(c(O)c1C2=O)C[C@@](O)(C(=O)CO)C[C@@H]3O[C@H]1C[C@H](N)[C@H](O)[C@H](C)O1 [DOXORUBICIN],0.69 µM,,,,,,,0.47 µM
C=C1CC[C@H]2[C@](C)(COC(C)=O)CCC[C@]2(C)[C@H]1C[C@]12O[C@H]1[C@H](O)C(CO)=CC2=O,29.4 µM,> 100 µg/mL,37.8 µM,inactive,inactive,inactive,100 µg/mL,19.2 µM
NC[C@H]1O[C@H](O[C@H]2[C@H](O)[C@@H](O[C@H]3O[C@H](CO)[C@@H](O)[C@H](N)[C@H]3O)[C@H](N)C[C@@H]2N)[C@H](O)[C@@H](O)[C@@H]1O [KANAMYCIN],,6.25 µg/mL,,,,,,
CC(C)(O/N=C(\C(=O)N[C@@H]1C(=O)N2C(C(=O)[O-])=C(C[n+]3ccccc3)CS[C@H]12)c1csc(N)n1)C(=O)O [CEFTAZIDIME],,,,,,,12.5 µg/mL,
C[C@@]1(CO)CCC[C@]2(C)[C@H]3C[C@@]45O[C@@H]4C(=O)[C@]4(CO)O[C@@H]4[C@]5(O)CC3=CC[C@@H]12 [HYMENOPSIN B],1.3 µM,> 100 µg/mL,3.2 µM,inactive,inactive,inactive,> 100 µg/mL,4.5 µM
C=C1CC[C@H]2[C@](C)(CO)CCC[C@]2(C)[C@H]1C[C@]12O[C@H]1[C@@H](O)C(CO)=CC2=O,39.8 µM,100 µg/mL,48.5 µM,inactive,inactive,inactive,50 µg/mL,29.3 µM
C=C1CC[C@H]2[C@](C)(CO)CCC[C@]2(C)[C@H]1C[C@@]12O[C@@H]1[C@@H](O)C(CO)=CC2=O,41.5 µM,100 µg/mL,34.2 µM,inactive,inactive,inactive,50 µg/mL,35.9 µM
C=C1CC[C@H]2[C@](C)(CO)CCC[C@]2(C)[C@H]1C[C@]12O[C@H]1[C@@H](O)C(CO)=C(Cl)C2=O,8 µM,25 µg/mL,15.2 µM,inactive,inactive,inactive,12.5 µg/mL,7.9 µM
C=C1CC[C@H]2[C@](C)(COC(C)=O)CCC[C@]2(C)[C@H]1C[C@@]12O[C@@H]1[C@@H](O)C(CO)=CC2=O,18 µM,> 100 µg/mL,27.8 µM,inactive,inactive,inactive,50 µg/mL,19.6 µM
